Shown are actives, neighbours in structure and some others; about 2% of the full set was active somewhere.
HSP90 refold inh = HSP90 refolding inhibition in rabbit reticulocyte lysate; 290,000 compounds, 0.91% hits; inhibition, % at 5.6 µM; luciferase refolding luminescence, 3 h;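 active = inhibition above the screen-wide mean plus 3 SD, computed separately per campaign, cut at about 16% in these data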;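 also: 0% = DMSO wells and 100% = 60 µM geldanamycin wells; inhibitors lower the luminescence because luciferase stays unfolded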
STAT3 act = STAT3 signaling activation | U3A cells, IL-6 STAT3-luciferase reporter, luminescence; 100% = signal with IL-6 EC80 alone | activation (% of control), % at 5.6 µM | 190,000 compounds, 0.91% hits | AID 871;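 active = activation above the screen-wide mean of compound activation plus 3 SD, cut at about 130% in these data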;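 also: 0% = background luminescence of wells with medium and substrate only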
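Test system: STAT3-luciferase reporter U3A cells; Detection: reporter luminescence signal; Times: 1 h compound pre-exposure, 6 h IL-6 stimulation, 37 °C; Benchmarks: IL-6-only high control; Also added: IL-6 stimulus at 33 ng/mL final.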
STAT1 inh = reduces IFN-gamma driven STAT1 reporter signal | 200,000 compounds, 0.35% hits | inhibition, % at 5.5 µM | AID 920 | NIH 3T3 STAT1-luciferase reporter, luminescence;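 active = inhibition above a set limit, the mean inhibition across all tested compounds plus 3 SD, cut at about 34% in these data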;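 also: 0% = IFN-gamma with DMSO and 100% = IFN-gamma with 300 µM nifuroxazide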
STAT3 inh-1 = reduces IL-6 driven STAT3 reporter signal; U3A cells, IL-6 STAT3-luciferase reporter, luminescence; host cell line lacks STAT1; inhibition, % at 5.5 µM; 190,000 compounds, 0.89% hits;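 active = inhibition above the mean inhibition across all screened compounds plus 3 SD, cut at about 44% in these data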;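 also: 0% = DMSO only wells and 100% = 100 µM nifuroxazide control wells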
STAT3 inh-2 = confirmation of STAT3 signaling inhibitors | shares compounds with STAT3 inh-1 | U3A cells, IL-6 STAT3 luciferase reporter, luminescence; cell line lacks STAT1 | inhibition, % at 5.7 µM | 1,200 compounds, 45% hits | AID 1265;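 active = inhibition above the hit cutoff computed for the primary STAT3 screen, cut at about 44% in these data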;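 also: 0% = IL-6 plus DMSO and 100% = IL-6 plus nifuroxazide control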
NFkB inh 2 = counter-screen for STAT3 inhibitors: NF-kappaB inhibition; shares compounds with STAT3 inh-1; HEK293T NF-kB luciferase reporter, TNF-alpha induced; inhibition, % at 5.7 µM; 1,200 compounds, 36% hits;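 active = inhibition above the mean of solvent-only control wells plus 3 SD, cutoff set per campaign, cut at about 13% in these data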;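 also: 0% = TNF-alpha with DMSO and 100% = TNF-alpha with MG high control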
STAT1 inh STAT3c = counter-screen for STAT3 inhibitors: STAT1 inhibition. shares compounds with STAT3 inh-1. NIH 3T3 STAT1-luciferase reporter, IFN-gamma induced, luminescence. inhibition, % at 5.7 µM. 1,200 compounds, 27% hits;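 active = inhibition above the mean plus 3 SD of solvent-only control wells, limit set per screening run, cut at about 16% in these data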;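 also: 0% = DMSO with IFN-gamma and 100% = nifuroxazide control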
* marks the source's active call; other numbers are inactive results; . = not tested or not shown.

SMILES | HSP90 refold inh | STAT3 act | STAT1 inh | STAT3 inh-1 | others
Cc1cc(Cl)c(S(=O)(=O)N2CCSCC2)cc1OCC(=O)NC1CCCCC1 | -3 | 46 | 3 | 67* | STAT3 inh-2=67*;NFkB inh 2=15*;STAT1 inh STAT3c=10
CCC(C)c1ccc(NC(=S)NCc2ccccc2OC)cc1 (configuration not stated) | -4 | 99 | -1 | 7
O=C(N/N=C/c1ccc2c(c1)OCO2)c1ccc2c(c1)OCCO2 | -1 | 109 | -17 | -13
Fc1ccc(C2Nc3cccc4cccc(c34)N2)cc1 | 1 | . | . | .
CCN(CC)CCN(C(=O)c1ccc(Br)s1)c1nc2cc3c(cc2s1)OCO3 | -2 | 94 | 3 | 18
C=CCn1c(C)cc(C(=O)COc2ccc(C)nc2[N+](=O)[O-])c1C | -4 | 56 | 23 | 54* | STAT3 inh-2=3;NFkB inh 2=5;STAT1 inh STAT3c=-17
COc1ccc(C(=O)Nc2ccc(S(=O)(=O)N3CCc4ccccc43)cc2)cc1 | 13 | 60 | 5 | 51* | STAT3 inh-2=39;NFkB inh 2=13*;STAT1 inh STAT3c=2
CCOC(=O)C1=NN(c2ccc(Cl)cc2)C(=O)C1 | -3 | . | . | .
COc1ccccc1NC1=C(NC(C)=O)C(=O)c2ccccc2C1=O | -4 | 118 | 2 | -19
COc1cc(/C=N/O)ccc1OCc1ccc(Cl)cc1 | -3 | 85 | -59 | 22
Cc1cc(N2CCN(C)CC2)n2nc(-c3ccc(Cl)cc3)nc2n1 | 0 | . | . | .
CCCc1nnc(SCC(=O)Nc2nnc(CC)s2)n1CC1CCCO1 (configuration not stated) | -2 | . | . | .
CC[n+]1ccccc1/C=C/c1ccc(N(C)C)cc1 | -5 | 43 | 31 | 68* | STAT3 inh-2=60*;NFkB inh 2=4;STAT1 inh STAT3c=14
O=C(O)c1cc(N2N=C(C(F)(F)F)/C(=C/C=C/c3ccco3)C2=O)ccc1Cl | -1 | 105 | -14 | -4
CCCCCCCCCn1c2c(c(=N)c3c1CCC3)CCC2 | -2 | 33 | 28 | 82* | STAT3 inh-2=85*;NFkB inh 2=59*;STAT1 inh STAT3c=30*
Cc1ccccc1-n1nc2c(c1NC(=O)c1cccs1)CS(=O)(=O)C2 | 1 | . | . | .
CC(c1ccco1)N(C(=O)c1ccccc1NS(=O)(=O)c1ccc(Cl)cc1)c1ccccn1 (configuration not stated) | 1 | 105 | 6 | -6
CCn1c(N)nc2c1c(=O)n(C)c(=O)n2C | -1 | 103 | -1 | 1
O=C(Nc1ccc(N2CCOCC2)cc1)c1cn2ccccc2n1 | 14 | 39 | 28 | 76* | STAT3 inh-2=37;NFkB inh 2=-4;STAT1 inh STAT3c=-25
COC(=O)c1ccc(CN2C(=O)c3ccccc3S2(=O)=O)cc1 | 1 | 95 | 3 | 12
Cc1c(-n2c(SCC(=O)NC(C)C)nc3ccccc3c2=O)c(=O)n(-c2ccccc2)n1C | -2 | 102 | -1 | 2
Cc1cc(C)nc(NS(=O)(=O)c2ccc(NC(=O)c3cccs3)cc2)n1 | 0 | 107 | 3 | -7
c1ccc(CCNc2ncnc3ccccc23)cc1 | 7 | 26 | -3 | 90* | STAT3 inh-2=83*;NFkB inh 2=23*;STAT1 inh STAT3c=-23
Cc1cc(/C=C2\Sc3ccccc3N2C)cc(C)[n+]1CC1CCCO1 (configuration not stated) | 2 | 34 | 22 | 83* | STAT3 inh-2=84*;NFkB inh 2=20*;STAT1 inh STAT3c=11
C/C(=N/NC(=O)c1cc(C(C)C)[nH]n1)c1cccs1 | 6 | 61 | -2 | 51* | STAT3 inh-2=7;NFkB inh 2=-26;STAT1 inh STAT3c=-64
SMILES | HSP90 refold inh | STAT3 act | STAT1 inh | STAT3 inh-1 | others
CCOc1ncccc1C(=O)OCC(=O)Nc1ccc(-c2nc3ccc(C)cc3s2)cc1 | 0 | 39 | -19 | 72* | STAT3 inh-2=46*;NFkB inh 2=-20;STAT1 inh STAT3c=-25
COc1ccccc1C(=O)Nc1ccc(S(=O)(=O)Nc2cnc3ccccc3n2)cc1 | 2 | . | . | .
O=C(CSC1=NCCS1)Nc1ccnc2ccccc12 | 4 | 49 | 32 | 64* | STAT3 inh-2=75*;NFkB inh 2=21*;STAT1 inh STAT3c=24*
COc1cc(/C=N/NC(=O)c2ccc(F)cc2)ccc1OC(=O)c1ccco1 | -2 | 104 | -4 | -7
CC1(C)CC(=O)C=C(NC2=CC3OC(c4ccccc4)OCC3OC2=O)C1 (configuration not stated) | 0 | 63 | 15 | 45* | STAT3 inh-2=42;NFkB inh 2=23*;STAT1 inh STAT3c=18*
COC(=O)COc1ccc(S(=O)(=O)NCc2ccncc2)cc1 | 1 | 49 | 20 | 63* | STAT3 inh-2=54*;NFkB inh 2=5;STAT1 inh STAT3c=19*
O=C(Nc1ccccc1O)c1ccccc1O | 4 | 90 | -3 | 14
Fc1cc(Cl)ccc1NC1=NCCCCC1 | 4 | . | . | .
Cc1nnc(NCc2ccccc2)c2ccccc12 | 0 | . | . | .
O=c1[nH]c(N2CCOCC2)nc2c1CCCC2 | 7 | 21 | 7 | 97* | STAT3 inh-2=2;NFkB inh 2=-7;STAT1 inh STAT3c=-6
CN(C)S(=O)(=O)c1ccc(C(=O)Nc2nc(-c3cc4ccccc4o3)cs2)cc1 | 1 | 58 | 15 | 53* | STAT3 inh-2=76*;NFkB inh 2=20*;STAT1 inh STAT3c=16*
O=C(NCc1ccc(F)cc1)C1CCC(=O)N1C1CCCCC1 (configuration not stated) | 3 | 68 | 0 | 45* | STAT3 inh-2=8;NFkB inh 2=-7;STAT1 inh STAT3c=-7
O=C(Cn1c(-c2cncs2)nc2ccccc21)NCc1ccccc1 | 16* | 105 | 21 | -5
Cc1cc(-c2cn3ccccc3n2)c(C)n1-c1ccccc1 | 2 | 55 | 0 | 58* | STAT3 inh-2=21;NFkB inh 2=-18;STAT1 inh STAT3c=-83
COc1ccccc1CNC(=O)CS(=O)(=O)Cc1ccccc1 | -2 | . | . | .
O=C1C(C=NCc2ccncc2)=C(O)c2ccccc21 | 5 | 108 | -5 | -4
O=c1oc2ccccc2cc1-c1nc2c(s1)CCCC2 | 12 | 42 | 31 | 74* | STAT3 inh-2=48*;NFkB inh 2=31*;STAT1 inh STAT3c=-39
Cc1cc(C)nc(SCC(=O)Nc2ccnc3ccccc23)n1 | 9 | 26 | 36* | 86*
CCOc1ccc(C(=O)Nc2ccccc2-c2ccccc2)cc1Cl | 2 | 83 | -1 | 26
CCC(OC(=O)c1ccco1)C(=O)NC1CCCC1 (configuration not stated) | -3 | . | . | .
CCc1nc(Nc2ccc(OC)c(OC)c2)c2nnn(Cc3ccccc3Cl)c2n1 | 2 | 46 | 24 | 67* | STAT3 inh-2=58*;NFkB inh 2=17*;STAT1 inh STAT3c=19*
O=C(Nn1cnc2ccccc2c1=O)c1ccc([N+](=O)[O-])cc1 | 0 | 96 | 8 | 10
O=C(OCCN1CCCCC1)c1cccc(Cl)c1 | 6 | . | . | .
Cc1[nH]c(-c2ccc3c(c2)OCO3)nc1C(=O)O | -1 | 97 | 2 | 12
COc1ccc(CC(=O)Nc2cccc(-c3nnc(-c4cccc(C)c4)o3)c2)cc1OC | 1 | 68 | 7 | 44* | STAT3 inh-2=62*;NFkB inh 2=12;STAT1 inh STAT3c=-3
CCOc1ccccc1CNC(=O)CCNS(=O)(=O)c1ccc2[nH]c(=O)oc2c1 | -3 | . | . | .
Oc1csc(Cc2nc(-c3ccc4ccccc4c3)cs2)n1 | 5 | 163* | -32 | -65
CCC(O)c1nc2ccccc2n1CCc1ccccc1 (configuration not stated) | -5 | . | . | .

Screens deposited in PubChem BioAssay by The Scripps Research Institute Molecular Screening Center.
